In ChEMBL document CHEMBL1141948, “Selective and orally bioavailable phenylglycine tissue factor/factor VIIa inhibitors” (Bioorg Med Chem Lett, 2005):

Assays:
[1] = molecular target: Trypsin (Homo sapiens, UniProt P07477+P07478+P35030); experiment: Binding affinity to trypsin; assay type: protein assay
[2] = molecular target: T1, Coagulation factor X (Homo sapiens, UniProt P00742); experiment: Activated partial thromboplastin time; assay type: functional
Outline: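 Human citrated plasma spiked with at least six inhibitor concentrations; intrinsic-pathway clotting started with Actin FS (ellagic acid in soy phosphatides). Clotting time read by turbidity. Concentration doubling control clotting time (EC50) obtained by fitting data to exponential regression.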

[3] = molecular target: T1, Coagulation factor X; experiment: Binding affinity to FXa
[4] = molecular target: Prothrombin (Homo sapiens, UniProt P00734); experiment: Binding affinity to thrombin
[5] = molecular target: Coagulation factor VII/tissue factor (Homo sapiens) (UniProt P08709+P13726); details: Plasma
[6] = species on record: Homo sapiens; experiment: Ratio of activated partial thromboplastin time against prothrombin time (aPTT/PT); assay type: functional
[7] = molecular target: Coagulation factor VII/tissue factor (Homo sapiens, UniProt P08709); experiment: Binding affinity to FVIIa/TF; assay type: protein-complex assay
Chain of Coagulation factor VII/tissue factor (P08709 61-212 limits assumed): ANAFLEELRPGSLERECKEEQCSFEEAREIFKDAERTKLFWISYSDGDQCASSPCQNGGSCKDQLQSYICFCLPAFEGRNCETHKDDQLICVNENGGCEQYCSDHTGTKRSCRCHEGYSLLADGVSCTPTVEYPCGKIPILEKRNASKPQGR
Chain of Coagulation factor VII/tissue factor (P08709 213-466 limits assumed): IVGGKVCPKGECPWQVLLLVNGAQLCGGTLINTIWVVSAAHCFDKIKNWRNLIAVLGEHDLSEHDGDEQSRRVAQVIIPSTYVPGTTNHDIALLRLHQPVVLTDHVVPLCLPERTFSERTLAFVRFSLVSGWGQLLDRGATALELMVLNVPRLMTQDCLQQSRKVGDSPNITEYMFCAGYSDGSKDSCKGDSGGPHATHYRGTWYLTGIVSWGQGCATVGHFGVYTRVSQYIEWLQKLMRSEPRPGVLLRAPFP
Chain of Coagulation factor VII/tissue factor (P13726 33-295 partner limits assumed): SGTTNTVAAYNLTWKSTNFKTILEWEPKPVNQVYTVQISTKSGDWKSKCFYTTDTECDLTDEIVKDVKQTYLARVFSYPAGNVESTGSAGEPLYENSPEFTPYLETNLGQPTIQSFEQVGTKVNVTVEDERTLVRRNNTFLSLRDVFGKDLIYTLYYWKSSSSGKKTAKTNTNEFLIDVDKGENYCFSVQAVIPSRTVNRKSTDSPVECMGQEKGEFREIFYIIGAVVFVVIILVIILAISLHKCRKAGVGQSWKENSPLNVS

[8] = Oral bioavailability in rat at 10.3 mg/kg; assay type: ADME, organism-based; details: in vivo
[9] = Half life in rat administered with 10.3 mg/kg, po; assay type: ADME, organism-based; parameters: dose 10.3 mg/kg, route oral; details: in vivo
[10] = Clearance in rat at 3 mg/kg; assay type: ADME, organism-based; parameters: dose 3 mg/kg; details: in vivo
Outline: (§1)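 Rat pharmacokinetics with intravenous and oral dosing at the stated doses (mg/kg). Half-lives determined for iv and po routes; clearance (ml/min/kg), steady-state volume of distribution (l/kg) and oral bioavailability (%) derived.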

[11] = Half life in rat administered with 3 mg/kg, iv; assay type: ADME, organism-based; parameters: dose 3 mg/kg, route intravenous; details: in vivo; outline: as §1
[12] = Volume of distribution in rat at 3 mg/kg; assay type: ADME, organism-based; parameters: dose 3 mg/kg; details: in vivo, read-out: Vdss; outline: as §1
[13] = Oral bioavailability in rat at 10 mg/kg; assay type: ADME, organism-based; details: in vivo; outline: as §1
[14] = Half life in rat administered with 10 mg/kg, po; assay type: ADME, organism-based; parameters: dose 10 mg/kg, route oral; details: in vivo; outline: as §1
[15] = Half life in rat administered with 10 mg/kg, iv; assay type: ADME, organism-based; parameters: dose 10 mg/kg, route intravenous; details: in vivo; outline: as §1
[16] = Clearance in rat at 6.1 mg/kg; assay type: ADME, organism-based; parameters: dose 6.1 mg/kg; details: in vivo; outline: as §1
[17] = Volume of distribution in rat at 6.1 mg/kg; assay type: ADME, organism-based; parameters: dose 6.1 mg/kg; details: in vivo, read-out: Vdss; outline: as §1
[18] = Oral bioavailability in rat at 6.1 mg/kg; assay type: ADME, organism-based; details: in vivo; outline: as §1
[19] = Half life in rat administered with 6.1 mg/kg, iv; assay type: ADME, organism-based; parameters: dose 6.1 mg/kg, route intravenous; details: in vivo; outline: as §1

T1 sequence (P00742 41-179 limits assumed): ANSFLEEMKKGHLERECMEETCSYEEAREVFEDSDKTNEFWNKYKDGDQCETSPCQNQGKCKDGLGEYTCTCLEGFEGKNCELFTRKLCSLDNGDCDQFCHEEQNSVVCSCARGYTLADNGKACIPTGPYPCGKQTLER
T1 sequence (P00742 235-488 limits assumed): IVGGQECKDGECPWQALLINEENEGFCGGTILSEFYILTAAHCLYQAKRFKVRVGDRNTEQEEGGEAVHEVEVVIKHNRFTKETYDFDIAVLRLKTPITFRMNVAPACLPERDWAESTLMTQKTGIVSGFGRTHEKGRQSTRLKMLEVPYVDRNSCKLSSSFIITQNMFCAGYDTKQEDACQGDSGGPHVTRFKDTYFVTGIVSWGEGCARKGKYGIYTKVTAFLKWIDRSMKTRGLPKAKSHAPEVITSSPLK

Ki [1] [µM]	2aPTT [2] [µM]	Ki [3] [µM]	Ki [4] [µM]	2PT [5] [µM]	Ki [7] [µM]	Structure (SMILES)	Ratio [6]	other results
4.8	15.6	> 7.5	1.6	–	–	CCc1cc(OC2CCOCC2)cc(C(Nc2ccc(C(=N)N)cc2)C(=O)O)c1 (stereo unspecified)	–	–
5.4	12.9	2.6	9.5	4.3	0.065	C#Cc1cc(O[C@H]2CCOC2)cc(C(Nc2ccc(C(=N)N)cc2)C(=O)O)c1 (stereo partly specified)	3	–
> 68	69.9	1.4	7.3	35.6	0.13	CCOc1cc(-c2ccccc2)cc(C(Nc2ccc(C(=N)N)cc2)C(=O)O)c1 (stereo unspecified)	2	–
0.31	–	0.73	0.074	11.9	0.061	COc1cc(C(Nc2ccc(C(=N)N)cc2)C(=O)O)ccc1OCc1ccccc1 (stereo unspecified)	–	–
8	57.6	2.2	10.2	11.8	0.51	CCOc1cc(-c2cccnc2)cc(C(Nc2ccc(C(=N)N)cc2)C(=O)O)c1 (stereo unspecified)	4.9	–
–	–	–	–	–	–	CCOc1cc(OCC)cc(C(Nc2ccc(C(=N)NO)cc2)C(=O)O)c1 (stereo unspecified)	–	bioavailability [8]: 30%; half-life [9]: 5 h
1	–	0.79	0.085	8.8	0.028	CCOc1cc(C(Nc2ccc(C(=N)N)cc2)C(=O)O)ccc1OCc1ccccc1 (stereo unspecified)	–	–
6.6	34	15.3	8.8	9.1	0.129	C#Cc1cc(O[C@@H]2CCOC2)cc(C(Nc2ccc(C(=N)N)cc2)C(=O)O)c1 (stereo partly specified)	3.7	–
4	29.4	12.2	5.5	5.4	0.11	CCOc1cc(O[C@H]2CC[C@H](O)CC2)cc(C(Nc2ccc(C(=N)N)cc2)C(=O)O)c1 (stereo partly specified)	5.4	–
7	19.8	2.9	> 6.6	4.8	0.14	CCOc1cc(OC2CCOCC2)cc(C(Nc2ccc(C(=N)N)cc2)C(=O)O)c1 (stereo unspecified)	4.1	–
7.3	17.2	2.3	8.6	–	–	CCOc1cc(O[C@H]2CCOC2)cc(C(Nc2ccc(C(=N)N)cc2)C(=O)O)c1 (stereo partly specified)	–	clearance [10]: 5.7 mL/min/kg; half-life [11]: 1.4 h; Vd [12]: 0.5 L/kg
–	–	–	–	–	–	CCOC(=O)C(Nc1ccc(C(=N)NO)cc1)c1cc(OCC)cc(O[C@H]2CCOC2)c1 (stereo partly specified)	–	bioavailability [13]: 15%; half-life [14]: 4.1 h; half-life [15]: 0.9 h
8.6	22.3	1.6	9.9	–	–	CCOc1cc(OC2CCN(C)CC2)cc(C(Nc2ccc(C(=N)N)cc2)C(=O)O)c1 (stereo unspecified)	–	–
1.9	14.3	2.9	4.7	3.4	0.038	C#Cc1cc(OC2CCOCC2)cc(C(Nc2ccc(C(=N)N)cc2)C(=O)O)c1 (stereo unspecified)	4.2	–
8.7	23.7	13.3	2.9	5.9	0.069	C=Cc1cc(OC2CCOCC2)cc(C(Nc2ccc(C(=N)N)cc2)C(=O)O)c1 (stereo unspecified)	4	–
4.5	10.3	1.5	4.6	–	–	CCOc1cc(O[C@H]2CCOC2)cc([C@@H](Nc2ccc(C(=N)N)cc2)C(=O)O)c1	–	–
16.9	–	5.6	> 35	–	–	CCOc1cc(OCC)cc(C(Nc2ccc(C(=N)N)cc2)C(=O)O)c1 (stereo unspecified)	–	clearance [16]: 2.6 mL/min/kg; Vd [17]: 0.3 L/kg; bioavailability [18]: 2%; half-life [19]: 2.9 h
–	–	–	–	–	–	CCOC(=O)C(Nc1ccc(C(=N)NO)cc1)c1cc(OCC)cc(OCC)c1 (stereo unspecified)	–	bioavailability [13]: 100%; half-life [14]: 4.8 h; half-life [15]: 3.5 h
3.5	26.9	4.4	> 3.5	4.8	0.18	CCOc1cc(OC2CCN(S(C)(=O)=O)CC2)cc(C(Nc2ccc(C(=N)N)cc2)C(=O)O)c1 (stereo unspecified)	5.6	–
9.9	51.7	9.1	11.3	–	–	CCOc1cc(O[C@@H]2CCOC2)cc(C(Nc2ccc(C(=N)N)cc2)C(=O)O)c1 (stereo partly specified)	–	–
